From PubChem BioAssay AID504933 (The Scripps Research Institute Molecular Screening Center, 2011)

Molecular target: Nuclear receptor subfamily 5 group A member 2 (Homo sapiens) (UniProt O00482)
Test: StAR luciferase signal decrease with LRH-1 – cell-based, StAR promoter, luminescence, assay provider, powder samples, LRH-1 inverse agonist project, late-stage follow-up (AID 504933)
Details: HEK293T LRH1 + StAR-luciferase reporter, 20 h
Procedure, shortened: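 system = HEK293T with LRH1 plus StAR luciferase reporter | times = 24 h bulk transfection before re-plating, then 20 h compound exposure | benchmarks = DMSO vehicle-treated wells as normalisation reference | compound = Nine-point dilution series topping at 10 µM, plus single 10 µM test | detection = luciferase reporter luminescence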

Chain of Nuclear receptor subfamily 5 group A member 2 (Homo sapiens) (O00482 whole entry, looked up): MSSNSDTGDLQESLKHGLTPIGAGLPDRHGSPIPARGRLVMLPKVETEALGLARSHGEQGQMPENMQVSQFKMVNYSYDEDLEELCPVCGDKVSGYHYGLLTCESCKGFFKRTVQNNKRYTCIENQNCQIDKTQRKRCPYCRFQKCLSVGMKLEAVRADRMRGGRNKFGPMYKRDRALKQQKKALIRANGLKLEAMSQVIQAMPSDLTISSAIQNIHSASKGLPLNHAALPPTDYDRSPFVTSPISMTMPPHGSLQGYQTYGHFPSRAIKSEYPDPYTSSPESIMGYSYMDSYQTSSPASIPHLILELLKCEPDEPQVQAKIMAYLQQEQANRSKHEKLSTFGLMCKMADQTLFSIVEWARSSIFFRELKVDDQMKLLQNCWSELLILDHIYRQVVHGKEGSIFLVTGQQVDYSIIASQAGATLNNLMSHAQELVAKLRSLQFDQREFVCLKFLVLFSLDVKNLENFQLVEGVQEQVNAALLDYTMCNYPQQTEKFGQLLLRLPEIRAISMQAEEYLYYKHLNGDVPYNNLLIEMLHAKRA

IC50 [µM] | SMILES
2.05 | O=c1cc(N2CCN(c3cccc(Cl)c3)CC2)[nH]c(=O)n1C1CCCCC1
2.12 | O=c1cc(N2CCN(c3cccc(C(F)(F)F)c3)CC2)[nH]c(=O)n1C1CCCCC1
